Compounds with a hit are over-represented: about 1.7% of the library has one in this group of screens.
STEP block: blocks human striatal-enriched tyrosine phosphatase. P54829. recombinant STEP, OMFP fluorogenic substrate, fluorescence. inhibition, % at 20 µM. 360,000 tested, 0.25% active;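 active = inhibition at 20 µM, scaled per plate between control wells, above about 37%, limit read from the data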;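 also: 0% = DMSO with enzyme and substrate and 100% = substrate only without enzyme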
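System: STEP (striatal-enriched tyrosine phosphatase) enzyme, cell-free; medium: Bis-Tris pH 6.0 buffer with DTT, detergent; dosing: 20 µM, 1% DMSO; times: reaction 20 min, ambient temperature; detection: fluorescence, 480/540 nm; read-out basis: normalized % inhibition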
Scp1 inh: inhibitors of human Scp-1 phosphatase; inhibition, % at 20 µM; 340,000 tested, 0.88% active; AID 493091; Q9GZU7; Recombinant Scp1, phosphopeptide, malachite green phosphate absorbance;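 active = inhibition above about 50% at 20 µM, limit read from the data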;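 also: plate controls were DMSO wells with enzyme for no effect and wells lacking enzyme for full effect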
Target sequence (Q9GZU7 76-261 limits assumed): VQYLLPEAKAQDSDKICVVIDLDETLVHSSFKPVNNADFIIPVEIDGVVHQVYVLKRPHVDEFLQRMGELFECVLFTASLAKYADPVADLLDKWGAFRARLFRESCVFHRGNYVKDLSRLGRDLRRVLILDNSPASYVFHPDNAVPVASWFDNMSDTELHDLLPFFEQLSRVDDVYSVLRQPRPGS
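System: SCP-1 catalytic domain; Reagent: Phospho 17-mer peptide substrate; Doses: one concentration, 20 µM, with 1.0% DMSO; Incubation: 45 min room-temperature reaction, 5 min colour, 30 min stabiliser; Signal: Phosphate-binding colour reagent, absorbance read at 630 nm.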
SUMO1 PPI mod: SUMO1-SIM interaction modulation. AID 602429. inhibition, % at 20 µM. SUMO1 binding to a labelled peptide, TR-FRET, 1 h. 360,000 tested, 0.33% active; in the data active = inhibition above about 37%
Target sequence (P63165 whole entry, looked up): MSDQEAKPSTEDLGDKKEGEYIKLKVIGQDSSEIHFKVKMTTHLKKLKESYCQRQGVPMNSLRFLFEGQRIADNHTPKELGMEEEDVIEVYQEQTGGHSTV
LMPTP inh: LMPTP (human) inhibition; P24666; recombinant LMPTP-A, OMFP fluorogenic substrate, fluorescence intensity; inhibition, % at 20 µM; 360,000 tested, 0.22% active;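 active = compounds that cut the enzyme signal by at least half of the control window in the single-dose screen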;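 also: plate controls were DMSO wells with enzyme plus substrate for no effect and substrate without enzyme for full effect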
Target sequence (P24666 whole entry, looked up): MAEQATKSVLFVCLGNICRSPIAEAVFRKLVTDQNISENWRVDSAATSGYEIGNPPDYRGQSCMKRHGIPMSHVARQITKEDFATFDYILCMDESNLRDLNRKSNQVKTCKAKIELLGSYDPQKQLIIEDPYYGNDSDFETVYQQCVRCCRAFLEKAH
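Buffer or medium: Bis-Tris pH 6.0, DTT, detergent; Assay system: LMPTP-A enzyme; Quantity: 0.625 nM enzyme; Detection: endpoint fluorescence intensity; Times: 50 min dark incubation at room temperature; Controls: substrate-only low control, DMSO enzyme-plus-substrate high control; Doses: single 20 µM dose; Read-out: percent inhibition versus substrate-only and uninhibited controls; Reagent: 400 µM OMFP.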
DNMT1 inh: inhibitors of human DNMT1. DNMT1 molecular beacon, Hinp1I cleavage, fluorescence. 360,000 tested, 0.83% active. inhibition (reported as % activation of signal), % at 10 µM. AID 588458; in the data active = inhibition above about 50%
Scp1 confirm: Scp-1 (human) inhibition, single-dose confirmed; shares compounds with Scp1 inh; recombinant SCP-1 catalytic domain, phosphate release, malachite green absorbance; inhibition, % at 20 µM; 2,500 tested, 61% active; AID 540281;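 also: plate controls were DMSO with enzyme for no effect and buffer wells lacking enzyme for full effect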
Scp-1 MG ctr: interferes with malachite green readout, flagging false Scp-1 hits; 2,500 tested, under 10 active; shares compounds with Scp1 inh; apparent inhibition (interference), % at 20 µM; Colorimetric interference counterscreen, malachite green absorbance 630 nm;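 also: compounds added after enzyme reaction finished so only phosphate colour detection is probed; plate controls were DMSO wells with completed Scp-1 reaction for no effect and substrate wells lacking enzyme for full effect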
Scp1 DSF: validation of human Scp-1 inhibitors by thermal shift binding; shares compounds with Scp1 inh; Recombinant SCP1, Sypro Orange thermal shift Tm; thermal shift relative to vanadate control, % at 40 µM; 1,500 tested, 25% active;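 active = substances whose mean melting-temperature shift, as a percentage of the reference inhibitor's shift, reaches about 5.3%, limit read from the data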;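 also: 0% = Tm of DMSO wells and 100% = Tm with sodium orthovanadate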
* marks the source's active call; other numbers are inactive results; . = not tested or not shown.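 The calls were made as follows, unless noted: active = inhibition of at least 30% at 20 µM; inactive = the rest.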

SMILES	STEP block	Scp1 inh	SUMO1 PPI mod	LMPTP inh	DNMT1 inh	Scp1 confirm	Scp-1 MG ctr	others
CCn1c(COc2ccccc2)nnc1SCC(=O)Nc1ccc(N2CCOCC2)cc1	4.3	0.7	1.9	-1.2	0.7	.	.
C[n+]1cccc(C(=O)N/N=C/c2ccc3c(c2)OCO3)c1	0.6	50.1*	-18.6	-0.1	0.5	14.8	-7.1
CCC(c1nc2ccccc2[nH]1)n1c(-c2ccnc(Cl)c2)nc2ccccc21 (centres undefined)	.	.	0.6	-0.3	.	.	.
Cc1cc(C)c(C2=CC(=O)C[C@H](c3ccc4c(c3)OCO4)C2)c(C)c1	-0.6	-11.3	2.0	3.0	6.8	.	.
CCOc1ccccc1NC(=O)C1=C(C)NC(=S)NC1c1cccs1 (centres undefined)	0.3	64.1*	0.1	-2.3	3.4	-9.9	-11.5
Cc1cccc(Nc2n[nH]c(=S)s2)c1C	2.2	60.1*	12.5	-1.0	-0.1	18.9	-13.4
CCN=C1S/C(=C\c2ccc(-c3cccc(C(=O)O)c3)o2)C(=O)N1CC	2.0	42.5	-1.7	2.3	18.3	.	.
CCCCCCC(=O)Nc1cc2c(C)cc(=O)oc2cc1C	-15.6	2.6	1.2	-1.3	7.5	.	.
Cc1ccn(CC(=O)N2CCCC(N3CCN(c4cccc(C(F)(F)F)c4)CC3)C2)n1 (centres undefined)	3.6	.	7.8	-2.6	1.7	.	.
O=S(=O)(Nc1ccccc1N1CCOCC1)c1ccc(Cl)cc1	-0.9	1.5	6.2	0.7	-3.2	.	.
C#CCn1c(=NC(=O)CN2C(=O)CCC2=O)sc2cccc(OC)c21	8.3	-2.7	2.9	-1.4	19.2	.	.
CCOC(=O)c1ccc(NC(=O)CSc2nnc(-c3cccs3)n2CC)cc1	-1.9	-0.3	13.9	-0.8	-2.6	.	.
CC(C)(C)C(=O)O/N=C(\N)COc1cccc(Cl)c1	-1.4	79.2*	2.1	0.3	2.2	-8.4	-7.9
CCOC(=O)CN1C(=O)S/C(=C\c2ccc(-c3cccc(C(=O)O)c3C)o2)C1=O	3.4	-2.6	-23.0	1.5	-1.4	.	.
Cc1cnc(C(=O)OCc2nc3ccsc3c(=O)[nH]2)cn1	3.0	65.5*	19.9	1.8	25.9	64.2*	-6.0	Scp1 DSF=11.0*
NC(=O)C[n+]1cccc2ccccc21	-5.2	98.5*	-20.6	-0.4	0.2	-7.1	-11.8
O=C(COc1ccc2ccccc2c1)NNC(=O)c1ccc([N+](=O)[O-])cc1	13.6	53.7*	-8.8	21.4	9.9	73.9*	-6.5	Scp1 DSF=7.2*
Cc1ccc(-c2csc(NCCn3c(C(F)(F)F)nc4ccccc43)n2)cc1	1.9	58.5*	1.7	1.2	4.8	-23.4	-19.5
Cc1cc(C)n2c(SC/C(O)=C(\C#N)c3nc4ccccc4[nH]3)nnc2n1	-0.5	76.1*	35.1	16.9	48.6	63.2*	-5.4	Scp1 DSF=11.3*
C[N+]1(CC2COC3(CCCCC3)O2)CCCCC1 (centres undefined)	-1.3	107.9*	-1.8	0.6	3.0	74.9*	-20.8	Scp1 DSF=-15.8
CCn1c(N2CCN(CC(=O)c3c(C)n(C)c4ccccc34)CC2)nc2c1c(=O)[nH]c(=O)n2C	-3.3	37.9	-1.1	-1.6	-1.2	.	.
CC[N+](C)(CC)CC(=O)OCC1C(C)C=C(C)CC1C (centres undefined)	-0.5	55.5*	-6.4	0.4	-1.4	-2.7	-13.1
CCOc1cc(/C=N/N=C2/NC(=O)C(CC(=O)O)S2)ccc1OCc1ccc(Cl)cc1 (centres undefined)	5.5	75.4*	-0.3	1.1	-0.5	68.8*	-11.2	Scp1 DSF=-13.7
CCN(CC)C(=O)CSc1nc2ccccc2c(=O)n1-c1cccc(OC)c1	-1.1	-2.2	5.3	-0.8	-1.6	.	.
c1ccc(CCC2CCCCN2Cc2nc(-c3ccc4c(c3)OCO4)no2)nc1 (centres undefined)	1.7	-6.5	-0.4	0.6	-1.4	.	.
SMILES	STEP block	Scp1 inh	SUMO1 PPI mod	LMPTP inh	DNMT1 inh	Scp1 confirm	Scp-1 MG ctr	others
CN(Cc1ccccc1)C(=O)COC(=O)CN1C(=O)c2ccccc2C1=O	-2.1	-7.3	-7.8	-1.3	4.7	.	.
O=C(Nc1ccc2nc([C@H]3C[C@H](O)[C@@H](CO)O3)[nH]c2c1)NC(c1ccccc1)c1ccccc1	0.9	.	2.9	-0.9	-3.1	.	.
Nc1nnnn1/N=C/c1ccccc1O	-1.3	-8.9	-13.0	-1.0	-2.3	.	.
CC/C(=C\C(=O)c1cccnc1)Nc1ccc(C)c(C)c1	0.5	52.6*	-3.2	-2.2	0.0	-18.1	-15.3
Cc1ccc(Cc2c(C3CCCCC3)nc3cc(C)c(Br)c(C)n23)cc1	0.6	.	3.4	1.1	17.0	.	.
Fc1ccc(Oc2ccnc(Cl)n2)c(Cl)c1	.	50.6*	.	.	.	-6.2	-9.0
COc1cc2cnc(-c3ccccc3)c(-c3ccc([N+](=O)[O-])cc3)c2cc1OC	-1.0	12.2	-31.1	1.1	-1.7	.	.
CC(C)CN(CC(C)C)c1nn[nH]n1	2.1	-6.7	2.0	-2.0	0.7	.	.
O=C(Nc1ccnc(=O)[nH]1)c1sc2ccccc2c1Cl	5.9	98.2*	-16.5	9.0	0.9	66.6*	-14.5	Scp1 DSF=-13.2
COc1ccc(CNC(=O)Cn2ccc(NC(=O)OCc3ccccc3)nc2=O)cc1	0.4	10.3	2.7	-0.9	2.4	.	.
COc1cc(C(=O)Nc2ccc3c(c2)N(C(=O)CN2CCN(C)CC2)c2ccccc2CC3)cc(OC)c1OC	-2.3	-14.2	-8.7	-3.4	0.2	.	.
O=[N+]([O-])c1ccc(/C=N/N2CCCCC2)cc1	-0.1	-11.0	-31.4	1.3	-3.4	.	.

Assay outcomes as filed in PubChem.
